FLuc inh counter: Photinus pyralis luciferase inhibition counter-screen; P08659; inhibition, % at 10 µM; ATPLite firefly luciferase biochemical luminescence, 10 min; AID 1006; actives 1.5% (n = 200,000);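 active = inhibition above about 50% when tested at 10 µM, limit read from the data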
Target sequence (P08659 whole entry, looked up): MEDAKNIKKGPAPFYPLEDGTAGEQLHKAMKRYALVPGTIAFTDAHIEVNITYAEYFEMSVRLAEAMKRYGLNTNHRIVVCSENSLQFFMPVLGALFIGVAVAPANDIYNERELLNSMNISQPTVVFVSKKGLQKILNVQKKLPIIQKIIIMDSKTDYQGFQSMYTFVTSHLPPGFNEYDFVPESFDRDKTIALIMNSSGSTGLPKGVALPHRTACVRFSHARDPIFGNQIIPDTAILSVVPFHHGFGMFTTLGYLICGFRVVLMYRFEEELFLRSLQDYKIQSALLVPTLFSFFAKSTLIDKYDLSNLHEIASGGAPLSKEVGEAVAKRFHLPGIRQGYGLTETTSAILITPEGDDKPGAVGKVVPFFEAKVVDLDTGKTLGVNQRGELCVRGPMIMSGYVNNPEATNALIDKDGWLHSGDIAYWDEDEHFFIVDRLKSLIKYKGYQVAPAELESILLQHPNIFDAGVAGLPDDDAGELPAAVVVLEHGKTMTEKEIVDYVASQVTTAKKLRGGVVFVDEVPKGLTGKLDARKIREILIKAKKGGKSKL
FLuc act counter: affects firefly luciferase, flagging false hits in luciferase stimulation screens. activation factor at 10 µM. ATPlite luciferase biochemical, luminescence, 10 min; 0 = ATP-free wells, 1 = DMSO control. AID 1027. 200,000 tested, under 10 active;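 active = luciferase activation factor, scaled between plate controls, of at least 2 with compound at 10 µM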
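Assay system – cell-free luciferase reagent · Medium – PBS-based ATP solution · Dosing – test compounds dosed from 2 mM stocks in 100% DMSO · Timing – 10 min, room temperature · Technique – light output (luminescence) · Measure – luminescence gain marking luciferase activators · Controls – No-ATP low control, compound-free enzyme-plus-ATP high control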
PPC-1+TRAIL kill: PPC-1 cancer cell killing with TRAIL present; PPC-1 cells + TRAIL, ATPLite viability luminescence; cell killing (% activity), % at 4 µM or 5 µM; actives 0.41% (n = 220,000);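 active = cell killing above 50% in the first pass at 4 µM, then a duplicate retest at 5 µM averaging 50% or more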;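 also: plate controls were cells with TRAIL plus DMSO for no effect and medium-only wells lacking cells for full effect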
C8 TRAIL sens: sensitizes caspase-8 expressing cells to TRAIL | actives 1% (n = 360,000) | AID 624354 | inhibition (viability loss, TRAIL sensitization), % at 10 µM | NB7+C8 cells + TRAIL, ATPlite viability luminescence;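 active = compounds causing at least 50% loss of cell viability in the single-dose screen, relative to plate controls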
* marks the source's active call; other numbers are inactive results; x = no result shown. Only some compounds are listed: those with a hit (about 1.6% of all), similar ones and a draw of the others.

SMILES | FLuc inh counter | FLuc act counter | PPC-1+TRAIL kill | C8 TRAIL sens
C/C=C1\NC(=O)[C@@H](NC(=O)[C@H](CCc2ccc(O)cc2)NC(=O)[C@H](C)NC(=O)[C@H](O)CO)[C@@H](C)OC(=O)[C@H](C(C)C)NC(=O)[C@H](Cc2ccc(O)cc2)N(C)C(=O)[C@H](Cc2ccccc2)N2C(=O)C(CC[C@H]2O)NC1=O (stereo partly drawn) | x | x | x | -16
Cc1ccc(C[n+]2c(-c3ccc(C)cc3)cc(-c3ccc(C)cc3)cc2-c2ccc(C)cc2)cc1 | x | x | x | 63*
CCOc1cc(CNCCc2c[nH]c3ccccc23)cc(Cl)c1OC | -7 | 1.1 | -6 | 20
C=CCn1c(O)c(C(CC)=NCc2cc(OC)cc(OC)c2)c(=O)[nH]c1=O | 0 | 1 | 20 | 50*
Cc1ccc2nc3c(cc2c1)CC1(C(=O)N(C)C(=O)N(C)C1=O)C1CCCCN31 (stereo not drawn) | 53* | 0.5 | 38 | 28
COC(=O)C1=C(c2ccc(Cl)c(C(F)(F)F)c2)C[C@@H]2CC[C@H]1N2C(=O)NCc1ccco1 | x | x | x | -3
COc1ccc(CC2C(=O)NC(C)C(=O)N(C)C3C(=O)N(C)C(Cc4ccc(O)c(c4)Oc4ccc(cc4)C3O)C(=O)NC(C)C(=O)NC(C)C(=O)N2C)cc1 (stereo not drawn) | x | x | x | 66*
COc1ccc(C(CC(=O)N2CCC3(CC2)OCCO3)NS(=O)(=O)c2ccc(OC)cc2)cc1 (stereo not drawn) | -7 | 1.1 | 54* | 1
C=C1C(=O)OC2CC(C)C3C=CC(=O)C3(C)C(O)C12 (stereo not drawn) | x | x | x | 86*
NC(N)=N/N=C/c1ccc(N(c2ccccc2)c2ccccc2)cc1 | x | x | x | 69*
CNC(=O)Oc1cccc(-c2cn3cc(Cl)ccc3n2)c1 | 95* | 0.1 | 86* | 80*
C=CCC1(CCCCC)C(=O)NC(=S)NC1=O | x | x | x | -2
C=C1C(=O)O[C@@H]2C[C@@H](C)[C@@H]3C=CC(=O)[C@@]3(C)[C@@H](OC(=O)CC(=O)O[C@H]3[C@@H]4C(=C)C(=O)O[C@@H]4C[C@@H](C)[C@@H]4C=CC(=O)[C@]43C)[C@H]12 | x | x | -17 | 95*
CCOC(=O)c1c(N)n(CCCOC(=O)c2ccco2)c2nc3ccccc3nc12 | -8 | 1.1 | 21 | 52*
C=C1C(=O)O[C@H]2[C@H]1[C@H](OC(=O)CC(=O)O[C@@H]1C[C@@H](C)[C@@H]3C=CC(=O)[C@@]3(C)[C@H]3OC(=O)C(=C)[C@H]13)C[C@@H](C)[C@H]1C=CC(=O)[C@]12C | x | x | 4 | 27
C[C@H]1CCC/C=C/C2C[C@H](O)CC2[C@H](O)/C=C/C(=O)O1 (stereo partly drawn) | -3 | 1 | 43 | 34
COC(=O)C1=C(c2ccc(F)cc2F)C[C@@H]2CC[C@H]1N2C(=O)NCc1ccc(C(F)(F)F)cc1 | x | x | x | 13
CC(C)(O)/C=C/C(=O)C(C)(O)C1C(O)CC2(C)C3CC=C4C(C=C(O)C(=O)C4(C)C)C3(C)C(=O)CC12C (stereo not drawn) | x | x | x | 62*
CCN(CC)C(=O)c1ccc(NC(=O)c2cccc(C(F)(F)F)c2)cc1 | 8 | 0.9 | -4 | 2
COc1cc2cc(C(=O)N3CC(COS(C)(=O)=O)c4ccc(O)cc43)[nH]c2c(OC)c1OC (stereo not drawn) | x | x | x | 91*
Cc1cc(C=C2C(=O)NC(=S)NC2=O)c(C)n1C1CCCC1 | 77* | 0.2 | 16 | -2
CCN(CCCl)c1cc(CN(C)C)cc(NC(=O)c2ccc(C(=O)Nc3cc(CN(C)C)cc(N(CC)CCCl)c3)cc2)c1 | x | x | x | 95*
C/C(=C\c1ccc(N(C)C)cc1)[N+](=O)[O-] | 6 | 0.9 | 36 | 50*
CNC(=O)Oc1ccc(-c2cn3cc(C)ccc3n2)cc1 | 97* | 0 | 88* | 93*
O=C(O)c1ccc(-[n+]2c(-c3ccccc3)cc(-c3ccccc3)cc2-c2ccccc2)cc1 | x | x | x | 4
SMILES | FLuc inh counter | FLuc act counter | PPC-1+TRAIL kill | C8 TRAIL sens
CN1C(=O)NC(=O)/C(=C\C=C\c2ccccc2[N+](=O)[O-])C1=O | -7 | 1.1 | 1 | x
Cc1ccccc1-[n+]1c(-c2ccccc2)cc(-c2ccccc2)cc1-c1ccccc1 | x | x | x | 67*
N#Cc1ccc(NC(=O)CN2C(=O)NC3(CCCCCCC3)C2=O)cc1Cl | x | x | x | 4
O=c1[nH]c2ccccc2n1C1CCN(C(CCc2ccccc2)c2nnnn2Cc2ccccc2)CC1 (stereo not drawn) | x | x | x | 91*
CSCCC(c1nnnn1Cc1ccccc1)N1CCC(n2c(=O)[nH]c3ccccc32)CC1 (stereo not drawn) | x | x | x | 47
COc1ccc2nc(NC3=NCCN3)sc2c1 | 57* | 0.4 | 14 | 33
Cn1cc(C(=O)Cc2ccccc2)c2ccccc21 | -2 | 1 | -4 | -4
CCOC(=O)[C@]12Cc3ccccc3[C@H]1N(C(C)C)C(=O)c1ccccc12 | x | x | x | 29
COc1ccc(OC(=O)N(C)C[C@@H]2OCc3cnnn3CCCC(=O)N([C@H](C)CO)C[C@@H]2C)cc1 | x | x | x | 7
COC(=O)C1=C(c2ccc(OCc3ccccc3)cc2)C[C@@H]2CC[C@H]1N2C(=O)NCc1cccc(OC)c1 | x | x | x | 11
C1CN(P2(N3CC3)=NP(N3CC3)(N3CC3)=NP(N3CC3)(N3CC3)=N2)CCO1 (stereo not drawn) | x | x | x | -15
CC1CCC/C=C/C2CC(O)CC2C(O)/C=C/C(=O)O1 (stereo not drawn) | 2 | 1 | 57* | 22
c1ccc2sc(NC3=NCCN3)nc2c1 | 10 | 0.9 | 20 | -2
O=[N+]([O-])c1ccc(O)c([N+](=O)[O-])c1 | x | x | x | -5
COC(=O)C1=C(C(=O)OC)SC2(S1)C(C(=O)OC)=C(C(=O)OC)Sc1c2ssc1=O | x | x | x | 51*
CCCN1CCc2cccc3c2[C@H]1Cc1ccc(O)c(O)c1-3 | x | x | x | 46*
CCCCCCCCCOc1ccc2[nH]cc(CCN)c2c1 | -1 | 1 | 61* | x
COc1ccc(/C=N\N=C(N)N)cc1 | -1 | 1 | 12 | -2
COC1CC2C=C(C)C=CC=CC(=O)NC(c3ccccc3)CC=CCCC(O)CC(=O)C2=C1O (stereo not drawn) | x | x | x | 97*
O=[N+]([O-])c1ccc(Cl)c([N+](=O)[O-])c1 | x | x | x | 81*
O=c1c2ccccc2[se]n1-c1ccccc1 | 96* | 0 | 21 | -9
CC(C)(C)C(=O)N1Cc2cc(N3CCCCC3)ccc2-n2nncc2C1 | x | x | x | 0
CCOC(=O)[C@]12Cc3ccc(C)cc3[C@H]1N(C1CCCCC1)C(=O)c1ccccc12 | x | x | x | 86*
COc1ccc(Oc2cc(NC(=O)c3nn(C)cc3[N+](=O)[O-])cc([N+](=O)[O-])c2)cc1 | -10 | 1.1 | 23 | 88*
CCCOC(=O)c1ccc(-[n+]2c(-c3ccccc3)cc(-c3ccccc3)cc2-c2ccccc2)cc1 | x | x | x | 58*
CN(C)C(=O)O/N=C(\N)COc1ccc(C(C)(C)C)cc1 | x | x | 21 | 90*
CN(C)c1ccc(/C=C/[N+](=O)[O-])cc1 | 0 | 1 | 9 | 17
C#C[C@]1(O)CC[C@H]2[C@@H]3CCC4=Cc5nc6nc7ccccc7n6cc5C[C@]4(C)[C@H]3CC[C@@]21C | x | x | x | 28

Screens deposited in PubChem BioAssay by Sanford-Burnham Center for Chemical Genomics.
